Tests used:
Type in all cases: functional
Staphylococcus aureus [1] = experiment: Effect on growth in Staphylococcus aureus MN8 at 10.00 mM after 24 hrs (reference value: 100%)
In short: (§1)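 Test-tube growth assay: 10 ml growth medium (brain heart infusion with 10% fetal bovine serum, MgCl2, L-glutamine) inoculated to 5 × 10^6 CFU/ml from a 24 h 37°C preculture. Compound diluted in medium, or dissolved in methanol with methanol-matched controls. After 24 h at 37°C with 5% CO2, OD600 and viable counts read. Growth given as % of CFU/ml of untreated controls in the same experiment.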

Staphylococcus aureus [2] = experiment: Effect on growth in Staphylococcus aureus MN8 at 5.00 mM after 24 hrs (reference value: 100%); in short: as §1
Staphylococcus aureus [3] = experiment: Effect on growth in Staphylococcus aureus MN8 at 2.50 mM after 24 hrs (reference value: 100%); in short: as §1
Staphylococcus aureus [4] = experiment: microbe, parasite or virus in culture; details: 24 h
Staphylococcus aureus [5] = experiment: microbe, parasite or virus in culture; details: 24 h; remark: listed apart in the source
Staphylococcus aureus [6] = experiment: microbe, parasite or virus in culture; details: 24 h; remark: listed apart in the source
Staphylococcus aureus [7] = experiment: Effect on growth in Staphylococcus aureus MN8 at 9.0 mM after 24 hrs (reference value: 100%); in short: as §1
Staphylococcus aureus [8] = experiment: microbe, parasite or virus in culture; details: 24 h; remark: listed apart in the source
Staphylococcus aureus [9] = experiment: Effect on growth in Staphylococcus aureus MN8 at 1.00 mM after 24 hrs (reference value: 100%); in short: as §1
Staphylococcus aureus [10] = experiment: Effect on growth in Staphylococcus aureus MN8 at 2.00 mM after 24 hrs (reference value: 100%); in short: as §1
Staphylococcus aureus [11] = experiment: microbe, parasite or virus in culture; details: 24 h; remark: listed apart in the source
Staphylococcus aureus [12] = experiment: microbe, parasite or virus in culture; details: 24 h; remark: listed apart in the source
Staphylococcus aureus [13] = experiment: Effect on growth in Staphylococcus aureus MN8 at 10.7 mM after 24 hrs (reference value: 100%); in short: as §1
Staphylococcus aureus [14] = experiment: microbe, parasite or virus in culture; details: 24 h; remark: listed apart in the source
Staphylococcus aureus [15] = experiment: Effect on growth in Staphylococcus aureus MN8 at 0.50 % after 24 hrs (reference value: 100%); in short: as §1
Staphylococcus aureus [16] = experiment: Effect on growth in Staphylococcus aureus MN8 at 0.10 % after 24 hrs (reference value: 100%); in short: as §1
Staphylococcus aureus [17] = test system: Staphylococcus aureus
Staphylococcus aureus [18] = test system: Staphylococcus aureus; remark: listed apart in the source
Staphylococcus aureus [19] = experiment: Effect on growth in Staphylococcus aureus MN8 at 0.20 % after 24 hrs (reference value: 100%); in short: as §1
Staphylococcus aureus [20] = test system: Staphylococcus aureus; remark: listed apart in the source
Staphylococcus aureus [21] = experiment: Effect on growth in Staphylococcus aureus MN8 at 0.75 mM after 24 hrs (reference value: 100%); in short: as §1
Staphylococcus aureus [22] = experiment: Effect on growth in Staphylococcus aureus MN8 at 3.75 mM after 24 hrs (reference value: 100%); in short: as §1
Staphylococcus aureus [23] = experiment: microbe, parasite or virus in culture; details: 24 h; remark: listed apart in the source
Staphylococcus aureus [24] = experiment: Effect on growth in Staphylococcus aureus MN8 at 120.00 mM after 24 hrs (reference value: 100%); in short: as §1
Staphylococcus aureus [25] = experiment: Effect on growth in Staphylococcus aureus MN8 at 80.00 mM after 24 hrs (reference value: 100%); in short: as §1
Staphylococcus aureus [26] = experiment: microbe, parasite or virus in culture; details: 24 h; remark: listed apart in the source
Staphylococcus aureus [27] = experiment: microbe, parasite or virus in culture; details: 24 h; remark: listed apart in the source
Staphylococcus aureus [28] = experiment: Effect on growth in Staphylococcus aureus MN8 at 9.8 mM after 24 hrs (reference value: 100%); in short: as §1
Staphylococcus aureus [29] = experiment: microbe, parasite or virus in culture; details: 24 h; remark: listed apart in the source

Compound: CCCCCCCCCCCCCCOCCOCCOCCOC(=O)CCCCCCCCCCCCC
- Activity (Staphylococcus aureus [1]): 143.3%
- Activity (Staphylococcus aureus [2]): 108%
- Activity (Staphylococcus aureus [3]): 106.6%
- inhibition at 10000 µM (Staphylococcus aureus [4]): 22.2%
- inhibition at 5000 µM (Staphylococcus aureus [5]): 47.4%
- inhibition at 2500 µM (Staphylococcus aureus [6]): 64.9%

Compound: CCCCCCCCCCCCOCCOCCOCCO
- Activity (Staphylococcus aureus [7]): 7.3%
- inhibition at 9000 µM (Staphylococcus aureus [8]): 1%

Compound: Oc1ccc(Cc2ccccc2)cc1
- Activity (Staphylococcus aureus [9]): 70.2%
- Activity (Staphylococcus aureus [10]): 37.1%
- inhibition at 1000 µM (Staphylococcus aureus [11]): 91%
- inhibition at 2000 µM (Staphylococcus aureus [12]): 77.2%

Compound: CCCCCCCCCCCC(=O)OCC(O)CO (racemic) [GLYCEROL MONOLAURATE]
- Activity (Staphylococcus aureus [13]): 36.3%
- inhibition at 10700 µM (Staphylococcus aureus [14]): 5.2%

Compound: CC(=O)Nc1ccc(O)cc1 [ACETAMINOPHEN]
- Activity (Staphylococcus aureus [15]): 13.2%
- Activity (Staphylococcus aureus [16]): 44.2%
- inhibition (INH) (Staphylococcus aureus [17]): 10.8%
- inhibition (INH) (Staphylococcus aureus [18]): 56.3%

Compound: CC(=O)N[C@@H](Cc1ccc(O)cc1)C(=O)O [ACETYL TYROSINE]
- Activity (Staphylococcus aureus [15]): 19.9%
- Activity (Staphylococcus aureus [16]): 47.5%
- inhibition (INH) (Staphylococcus aureus [17]): 47.1%
- inhibition (INH) (Staphylococcus aureus [18]): 71.5%

Compound: Nc1ccc(C(=O)O)cc1 [AMINOBENZOIC ACID]
- Activity (Staphylococcus aureus [19]): 11.8%
- inhibition (INH) (Staphylococcus aureus [20]): 8.6%

Compound: OCc1ccccc1 [BENZYL ALCOHOL]
- Activity (Staphylococcus aureus [15]): 8.9%
- Activity (Staphylococcus aureus [16]): 49.7%
- inhibition (INH) (Staphylococcus aureus [17]): 13.8%
- inhibition (INH) (Staphylococcus aureus [18]): 43.5%

Compound: CC(=O)/C=C/C1=C(C)CCCC1(C)C [BETA-IONONE]
- Activity (Staphylococcus aureus [21]): 27.1%
- Activity (Staphylococcus aureus [22]): 1%
- inhibition at 750 µM (Staphylococcus aureus [23]): 10%

Compound: C/C=C/C/C=C/CCC(=O)[C@H]1O[C@H]1C(N)=O [CERULENIN]
- Activity (Staphylococcus aureus [24]): 50%
- Activity (Staphylococcus aureus [25]): 235.1%
- inhibition at 120000 µM (Staphylococcus aureus [26]): 10.7%
- inhibition at 80000 µM (Staphylococcus aureus [27]): 8.4%

Compound: CCCCCCCCCCCC(=O)NCCOC(=O)C(CC(=O)[O-])S(=O)(=O)[O-].[Na+].[Na+] (stereo not drawn) [DISODIUM LAURAMIDO MEA]
- Activity (Staphylococcus aureus [13]): 29.4%
- inhibition at 10700 µM (Staphylococcus aureus [14]): 0.4%

Compound: CCCCCCCCCCCCOCCOCCOCCOC(=O)CC(C(=O)[O-])S(=O)(=O)[O-].[Na+].[Na+] (stereo not drawn) [DISODIUM LAURETH SULFOSUCCCINATE]
- Activity (Staphylococcus aureus [28]): 10.3%
- inhibition at 9800 µM (Staphylococcus aureus [29]): 0.6%

Compound: CCCCCCCCCCCC1=NCC[N+]1(CCOCC(=O)[O-])CC(=O)[O-].[Na+].[Na+].[OH-] (stereo not drawn) [DISODIUM LAUROAMPHODIACETATE]
- Activity (Staphylococcus aureus [13]): 11.3%
- inhibition at 10700 µM (Staphylococcus aureus [14]): 1%

Compound: O=C(O)c1cc(O)c(O)c(O)c1 [GALLIC ACID]
- Activity (Staphylococcus aureus [15]): 2.6%
- Activity (Staphylococcus aureus [16]): 45%
- inhibition (INH) (Staphylococcus aureus [17]): 8.7%
- inhibition (INH) (Staphylococcus aureus [18]): 41.4%

Compound: CC(C)=CCC/C(C)=C/CO [GERANIOL]
- Activity (Staphylococcus aureus [21]): 19.3%
- Activity (Staphylococcus aureus [22]): 3.9%
- inhibition at 750 µM (Staphylococcus aureus [23]): 0.7%

— ChEMBL document CHEMBL1649163, “Surfactants, aromatic and isoprenoid compounds, and fatty acid biosynthesis inhibitors suppress Staphylococcus aureus production of toxic shock syndrome toxin 1” (2009)
